pIC50: −log10 of the molar value. Peptide text beside a SMILES is read from it.
Key:
[1] = system: gliadin-reactive intestinal T cell lines (iTCLs) from HLA-DQ2+ celiac patients; assay: IFN-γ production; format: cell-based, human; conditions: for IFN-γ response (in words): peptide 30 μg/ml; for Hierarchical clustering by intensity of IFN-γ responses (OD peptide / OD medium): 14 patients, Cluster 3.0, Pearson correlation; for Potency in eliciting T cell responses relative to 33-mer: polyclonal iTCLs or peptide-specific TCCs; for Number of patients whose iTCL recognized the peptide (positive IFN-γ response) / Percentage of patients recognizing the peptide: 14 adult HLA-DQ2+ CD patients, positive = IFN-γ at least twice medium alone
Procedure, shortened: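 iTCLs grown from collagenase-digested jejunal explants in X-Vivo15 with 5% AB serum, stimulated with irradiated PBMC, TG2-deamidated PT-gliadin (50 μg/ml) and IL-15 (10 ng/ml). T cells (3 × 10^4) were incubated with autologous EBV-B cells (6 × 10^4) and TG2-treated peptides (30 μg/ml; 37°C, 4 h, pH 6.8). IFN-γ was measured by ELISA at 48 h. Positive response: ≥2× medium. OD ratios were row/column-normalised, then clustered. Duplicates, ≥3 experiments.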

[2] = system: DQ2-α-I/III-specific T cell clones from patient CD230204; assay: IFN-γ and proliferative responses of 17-mer-specific intestinal T cell clones; format: cell-based, human; conditions: TCCs from patient CD230204; peptide 30 μg/ml (8–19 μM)
Procedure, shortened: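 T cell clones were derived from the patient's intestinal T cell line by limiting dilution with irradiated allogeneic PBMC, B-LCL and PHA. Peptides were deamidated with TG2 (1:1, 4 h, 37°C, Tris-HCl pH 6.8, CaCl2, NaCl, DTT). Each clone (1 × 10^4) was cultured with autologous B-LCL. IFN-γ ELISA on 48 h supernatants; proliferation by [3H]thymidine added for a further 16 h. Duplicates.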

[3] = molecular target: purified HLA-DQ2 molecules (Homo sapiens, UniProt P01909+P01920); assay: HLA-DQ2 binding assay; conditions: read-out: IC50 of binding to purified HLA-DQ2; TG2-deamidated peptides; inhibition of 0.1–1 nM 125I-radiolabeled probe peptide binding to purified HLA-DQ2 (5–500 nM), 48 h in PBS; three or more independent assays
purified HLA-DQ2 molecules, sequence (P01920 33-261, other chains not shown): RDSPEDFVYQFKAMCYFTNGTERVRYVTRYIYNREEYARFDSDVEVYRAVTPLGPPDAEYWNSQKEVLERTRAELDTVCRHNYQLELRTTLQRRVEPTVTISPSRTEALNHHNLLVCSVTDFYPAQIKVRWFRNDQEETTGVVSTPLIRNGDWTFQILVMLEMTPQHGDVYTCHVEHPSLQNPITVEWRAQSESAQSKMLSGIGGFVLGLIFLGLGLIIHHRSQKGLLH

[4] = system: DQ2-α-I/III- or DQ2-α-II-specific intestinal T cells; assay: Dose-response assays with peptide-pulsed irradiated APCs on iTCLs and TCCs; format: cell-based, human
Procedure, shortened: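 Autologous B-LCL APCs, irradiated, pulsed overnight at 37°C with 10-fold increasing doses of peptide. Peptide deamidated beforehand with TG2 (1:1 enzyme/substrate, 4 h, 37°C, Tris-HCl pH 6.8 with CaCl2, NaCl, DTT). APCs washed before adding T cells (3 × 10^4 iTCL or 1 × 10^4 TCC). IFN-γ ELISA on 48 h supernatants. Mean of duplicates; three separate experiments.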

[5] = system: iTCLs from patient CD041051; assay: HLA restriction with anti-HLA-DR and anti-HLA-DQ blocking mAbs; format: cell-based, human; conditions: peptide 15 μM; anti-HLA-DR and anti-HLA-DQ mAbs 10 μg/ml
Procedure, shortened: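 Intestinal T cell lines came from collagenase-digested mucosal explants, expanded with irradiated PBMC, TG2-deamidated peptic-tryptic gliadin (50 μg/ml) and IL-15. For the assay, B-LCL APCs were preincubated 10 min with anti-HLA-DR (clone L243) or anti-HLA-DQ (clone SPV-L3) before peptide. T cells were then added. IFN-γ was measured by ELISA in 48 h supernatants. Duplicate wells, at least three independent experiments.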

Compound | IFN-γ response (in words) ([1]; iTCL of patient CD090401) | Hierarchical clustering by intensity of IFN-γ responses (OD peptide / OD medium) [1] | Number of patients whose iTCL recognized the peptide (positive IFN-γ response) [1] | also measured
QIPQQQQIPQQPQQF [Glu-5] | weak IFN-γ response |  |  | 
PQPQPFLPQLPYPQPQS [AG11] |  | strongest and more consistent responses |  | 
QLQPFPQPQLPYPQPQP [17-mer] | very high levels of IFN-γ | strongest and more consistent responses |  | Potency in eliciting T cell responses relative to 33-mer [1]: as potent as 33-mer; IFN-γ production and proliferation of 17-mer-specific T cell clones [2]: produced high levels of IFN-γ and proliferated
CC(C)C[C@H](NC(=O)[C@H](CCC(=O)O)NC(=O)[C@@H]1CCCN1C(=O)[C@H](CCC(N)=O)NC(=O)[C@@H]1CCCN1C(=O)[C@H](Cc1ccc(O)cc1)NC(=O)[C@@H]1CCCN1C(=O)[C@H](CCC(N)=O)NC(=O)[C@@H]1CCCN1C(=O)[C@@H](N)CCC(N)=O)C(=O)N1CCC[C@H]1C(=O)N[C@@H](Cc1ccc(O)cc1)C(=O)N1CCC[C@H]1C(=O)N[C@@H](CCC(N)=O)C(=O)N1CCC[C@H]1C(=O)N[C@@H](CCC(N)=O)C(=O)N1CCC[C@H]1C(=O)N[C@@H](Cc1ccccc1)C(=O)O [18-mer] (H-QPQPYPQPELPYPQPQPF-OH) | very high levels of IFN-γ | strongest and more consistent responses |  | 
QQPPFSQQQQSPFSQ [Glt-156] |  |  | no intestinal T cell response | 
QLQPFPQPTLPYPQPQS [T65] | recognized | strongest and more consistent responses | four | 
CC(C)C[C@H](NC(=O)[C@H](CCC(N)=O)NC(=O)[C@@H](N)CC(C)C)C(=O)N[C@@H](CCC(N)=O)C(=O)N1CCC[C@H]1C(=O)N[C@@H](Cc1ccccc1)C(=O)N1CCC[C@H]1C(=O)N[C@@H](CCC(N)=O)C(=O)N1CCC[C@H]1C(=O)N[C@@H](CCC(N)=O)C(=O)N[C@@H](CC(C)C)C(=O)N1CCC[C@H]1C(=O)N[C@@H](Cc1ccc(O)cc1)C(=O)N1CCC[C@H]1C(=O)N[C@@H](CCC(N)=O)C(=O)N1CCC[C@H]1C(=O)N[C@@H](CCC(N)=O)C(=O)N[C@@H](CC(C)C)C(=O)N1CCC[C@H]1C(=O)N[C@@H](Cc1ccc(O)cc1)C(=O)N1CCC[C@H]1C(=O)N[C@@H](CCC(N)=O)C(=O)N1CCC[C@H]1C(=O)N[C@@H](CCC(N)=O)C(=O)N[C@@H](CC(C)C)C(=O)N1CCC[C@H]1C(=O)N[C@@H](Cc1ccc(O)cc1)C(=O)N1CCC[C@H]1C(=O)N[C@@H](CCC(N)=O)C(=O)N1CCC[C@H]1C(=O)N[C@@H](CCC(N)=O)C(=O)N1CCC[C@H]1C(=O)N[C@@H](Cc1ccccc1)C(=O)O [33-mer] (H-LQLQPFPQPQLPYPQPQLPYPQPQLPYPQPQPF-OH; N-terminus and C-terminus assumed) | intermediate IFN-γ levels | strongest and more consistent responses | 7 patients | Percentage of patients recognizing the peptide [1]: 50%; IFN-γ response (in words) ([1]; iTCL of patient CD041051): high response; pIC50 [3]: 7.36; IFN-γ production and proliferation of 17-mer-specific T cell clones [2]: vigorously reacted
CC(C)C[C@H](NC(=O)[C@H](CCC(N)=O)NC(=O)[C@@H](N)CC(C)C)C(=O)N[C@@H](CCC(N)=O)C(=O)N1CCC[C@H]1C(=O)N[C@@H](Cc1ccccc1)C(=O)N1CCC[C@H]1C(=O)N[C@@H](CCC(N)=O)C(=O)N1CCC[C@H]1C(=O)N[C@@H](CCC(=O)O)C(=O)N[C@@H](CC(C)C)C(=O)N1CCC[C@H]1C(=O)N[C@@H](Cc1ccc(O)cc1)C(=O)O [13-mer] (H-LQLQPFPQPELPY-OH) | very high levels of IFN-γ | strongest and more consistent responses | five | IFN-γ response (in words) ([1]; iTCL of patient CD041051): weak IFN-γ production; Potency in activating DQ2-α-II-specific iTCLs (dose-response) ([4]; iTCLs from CD041051, APCs pulsed overnight with 10-fold increasing doses of TG2-deamidated peptide): weak stimulatory capacity and only at very high concentration (10 μM)
PQLPQFLQPQPYPQPQLPYPQPQPF [25-mer] |  | strongest and more consistent responses |  | Potency in eliciting T cell responses relative to 33-mer [1]: as potent as 33-mer
GQGIIQPQQPAQLIR [DQ2-γ-II] |  | low intensity of IFN-γ responses |  | IFN-γ response (in words) ([1]; iTCL of patient CD061204): recognizing
PFPQQPQQPYPQQPQ [DQ2-γ-III] | recognized | low intensity of IFN-γ responses |  | IFN-γ response (in words) ([1]; iTCL of patient CD061204): recognizing
SHIPGLERPSQQQPLPPQQTL [Glt(19–39)] |  |  | no intestinal T cell response | 
PQPQPFPPQLPYPQPQS [AG12] | recognized | low intensity of IFN-γ responses |  | 
QPQQPFPQPQQPFPWQP [DQ2-ω-1] | intermediate IFN-γ levels | strongest and more consistent responses | five | Percentage of patients recognizing the peptide [1]: 35%; IFN-γ response (in words) ([1]; iTCL of patient CD041051): very high; IFN-γ response (in words) ([1]; iTCL of patient CD130406): responded; IFN-γ production and proliferation of 17-mer-specific T cell clones [2]: no cross-reactivity occurred; IFN-γ production at 10-fold increased concentrations of peptide ([4]; iTCLs from patient CD041051): retained stimulatory activity even at low concentrations; HLA restriction of recognition [5]: restricted by HLA-DQ2
LQPQQPFPQQPQQPYPQQPQ [DQ2-γ-V] |  | low intensity of IFN-γ responses |  | IFN-γ response (in words) ([1]; iTCL of patient CD230204): weakly
PQQPQQSFPQQQQPA [DQ2-γ-I] |  | low intensity of IFN-γ responses | 5 patients | IFN-γ response (in words) ([1]; iTCL of patient CD230204): weakly
PFRPQQPYPQPQPQY [Glia-20] |  |  | no responses | 

Source: article PMC3306175 (Journal of Immunology (Baltimore, Md. : 1950), 2009)
